According to ChEMBL document CHEMBL1147090, “Effect of antibiotics on Staphylococcus aureus producing Panton-Valentine leukocidin” (2007):
Converted amounts (≈) assume the structure as drawn. The source made the active and inactive calls. The rule behind the calls is not given here.

Key:
Staphylococcus aureus [1] = experiment: Increase in Panton-Valentine leukocidin level in community acquired methicillin-resistant Staphylococcus aureus HT20040332 in CYY medium; assay type: functional, organism-based
Method in brief: (§1)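 Viable counts by plating diluted broth. Supernatant PVL measured by sandwich ELISA. μg PVL per log10 CFU is expressed as a percentage of the drug-free control. Means ± SD of five (LUG855) or three (clinical isolates) experiments. One-way ANOVA with Dunnett's test.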

Staphylococcus aureus [2] = experiment: Increase in Panton-Valentine leukocidin level in community acquired methicillin-resistant Staphylococcus aureus HT20041010 in CYY medium; assay type: functional, organism-based; method in brief: as §1
Staphylococcus aureus [3] = experiment: Antibacterial activity against community acquired methicillin-resistant Staphylococcus aureus HT20041010 in CCY media; assay type: functional
Method in brief: (§2)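 MIC by CLSI-standard broth microdilution, run both in Mueller-Hinton broth and in casein hydrolysate-yeast extract (CCY) medium. Inoculum 5 × 10^5 CFU/ml.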

Staphylococcus aureus [4] = experiment: Increase in Panton-Valentine leukocidin level in community acquired methicillin-resistant Staphylococcus aureus HT20030203 in CYY medium; assay type: functional, organism-based; method in brief: as §1
Staphylococcus aureus [5] = experiment: Antibacterial activity against Staphylococcus aureus LUG855 in Mueller-Hinton medium; assay type: functional; method in brief: as §2
Staphylococcus aureus [6] = experiment: Antibacterial activity against Staphylococcus aureus LUG855 in CCY media; assay type: functional; method in brief: as §2
Staphylococcus aureus [7] = experiment: Antibacterial activity against community acquired methicillin-resistant Staphylococcus aureus HT20040332 in Mueller-Hinton medium; assay type: functional; method in brief: as §2
Staphylococcus aureus [8] = experiment: Increase in Panton-Valentine leukocidin level in community acquired methicillin-resistant Staphylococcus aureus HT20010734 in CYY medium; assay type: functional, organism-based; method in brief: as §1
Staphylococcus aureus [9] = experiment: Antibacterial activity against community acquired methicillin-resistant Staphylococcus aureus HT20040332 in CCY media; assay type: functional; method in brief: as §2
Staphylococcus aureus [10] = experiment: Antibacterial activity against community acquired methicillin-resistant Staphylococcus aureus HT20020488 in Mueller-Hinton medium; assay type: functional; method in brief: as §2
Staphylococcus aureus [11] = experiment: Antibacterial activity against community acquired methicillin-resistant Staphylococcus aureus HT20030203 in Mueller-Hinton medium; assay type: functional; method in brief: as §2
Staphylococcus aureus [12] = experiment: Increase in Panton-Valentine leukocidin level in Staphylococcus aureus LUG855 in CCY medium; assay type: functional, organism-based; method in brief: as §1
Staphylococcus aureus [13] = experiment: Antibacterial activity against community acquired methicillin-resistant Staphylococcus aureus HT20030203 in CCY media; assay type: functional; method in brief: as §2
Staphylococcus aureus [14] = experiment: Antibacterial activity against community acquired methicillin-resistant Staphylococcus aureus HT20010734 in CCY medium; assay type: functional; method in brief: as §2
Staphylococcus aureus [15] = experiment: Antibacterial activity against community acquired methicillin-resistant Staphylococcus aureus HT20041010 in Mueller-Hinton medium; assay type: functional; method in brief: as §2
Staphylococcus aureus [16] = experiment: Antibacterial activity against community acquired methicillin-resistant Staphylococcus aureus HT20010734 in Mueller-Hinton medium; assay type: functional; method in brief: as §2
Staphylococcus aureus [17] = experiment: Antibacterial activity against community acquired methicillin-resistant Staphylococcus aureus HT20020488 in CCY medium; assay type: functional; method in brief: as §2
Staphylococcus aureus [18] = experiment: Decrease in Panton-Valentine leukocidin level in community acquired methicillin-resistant Staphylococcus aureus HT20041010 in CYY medium; assay type: functional, organism-based; method in brief: as §1
Staphylococcus aureus [19] = experiment: Decrease in Panton-Valentine leukocidin level in community acquired methicillin-resistant Staphylococcus aureus HT20030203 in CYY medium; assay type: functional, organism-based; method in brief: as §1
Staphylococcus aureus [20] = experiment: Decrease in Panton-Valentine leukocidin level in community acquired methicillin-resistant Staphylococcus aureus HT20040332 in CYY medium; assay type: functional, organism-based; method in brief: as §1
Staphylococcus aureus [21] = experiment: Decrease in Panton-Valentine leukocidin level in Staphylococcus aureus LUG855 in CCY medium; assay type: functional, organism-based; method in brief: as §1
Staphylococcus aureus [22] = experiment: Decrease in Panton-Valentine leukocidin level in community acquired methicillin-resistant Staphylococcus aureus HT20020488 in CYY medium; assay type: functional, organism-based; method in brief: as §1
Staphylococcus aureus [23] = experiment: Decrease in Panton-Valentine leukocidin level in community acquired methicillin-resistant Staphylococcus aureus HT20010734 in CYY medium; assay type: functional, organism-based; method in brief: as §1

Cc1onc(-c2ccccc2)c1C(=O)N[C@@H]1C(=O)N2[C@@H]1SC(C)(C)[C@@H]2C(=O)O [OXACILLIN]
Activity (Staphylococcus aureus [1]): Active
Activity (Staphylococcus aureus [2]): Active
MIC (Staphylococcus aureus [3]): 16 µg/mL (≈ 39.9 µM)
Activity (Staphylococcus aureus [4]): Active
MIC (Staphylococcus aureus [5]): 0.12 µg/mL (≈ 0.299 µM)
MIC (Staphylococcus aureus [6]): 0.06 µg/mL (≈ 0.149 µM)
MIC (Staphylococcus aureus [7]): 16 µg/mL (≈ 39.9 µM)
Activity (Staphylococcus aureus [8]): Active
MIC (Staphylococcus aureus [9]): 8 µg/mL (≈ 19.9 µM)
MIC (Staphylococcus aureus [10]): 8 µg/mL (≈ 19.9 µM)
MIC (Staphylococcus aureus [11]): 32 µg/mL (≈ 79.7 µM)
Activity (Staphylococcus aureus [12]): Active
MIC (Staphylococcus aureus [13]): 16 µg/mL (≈ 39.9 µM)
MIC (Staphylococcus aureus [14]): 16 µg/mL (≈ 39.9 µM)
MIC (Staphylococcus aureus [15]): 32 µg/mL (≈ 79.7 µM)
MIC (Staphylococcus aureus [16]): 32 µg/mL (≈ 79.7 µM)
MIC (Staphylococcus aureus [17]): 8 µg/mL (≈ 19.9 µM)

CC(=O)O[C@H]1C[C@@]2(C)[C@@H](C[C@@H](O)[C@H]3[C@@]4(C)CC[C@@H](O)[C@@H](C)[C@@H]4CC[C@@]32C)/C1=C(\CCC=C(C)C)C(=O)O [FUSIDIC ACID]
MIC (Staphylococcus aureus [3]): 128 µg/mL (≈ 248 µM)
MIC (Staphylococcus aureus [5]): < 0.03 µg/mL
MIC (Staphylococcus aureus [6]): < 0.03 µg/mL
MIC (Staphylococcus aureus [10]): 4 µg/mL (≈ 7.74 µM)
MIC (Staphylococcus aureus [11]): 0.12 µg/mL (≈ 0.232 µM)
MIC (Staphylococcus aureus [13]): 0.06 µg/mL (≈ 0.116 µM)
MIC (Staphylococcus aureus [15]): > 128 µg/mL
MIC (Staphylococcus aureus [17]): 4 µg/mL (≈ 7.74 µM)

CCC[C@@H]1C[C@@H](C(=O)N[C@@H]([C@H]2O[C@H](SC)[C@H](O)[C@@H](O)[C@H]2O)[C@H](C)Cl)N(C)C1 [CLINDAMYCIN]
MIC (Staphylococcus aureus [3]): > 128 µg/mL
Activity (Staphylococcus aureus [18]): Dose-dependent effect
MIC (Staphylococcus aureus [5]): 0.06 µg/mL (≈ 0.141 µM)
MIC (Staphylococcus aureus [6]): 0.12 µg/mL (≈ 0.282 µM)
MIC (Staphylococcus aureus [7]): > 128 µg/mL
Activity (Staphylococcus aureus [19]): Dose-dependent effect
MIC (Staphylococcus aureus [9]): > 128 µg/mL
Activity (Staphylococcus aureus [20]): Dose-dependent effect
MIC (Staphylococcus aureus [10]): > 128 µg/mL
MIC (Staphylococcus aureus [11]): 0.12 µg/mL (≈ 0.282 µM)
MIC (Staphylococcus aureus [13]): 0.25 µg/mL (≈ 0.588 µM)
Activity (Staphylococcus aureus [21]): Dose-dependent effect
Activity (Staphylococcus aureus [22]): Dose-dependent effect
MIC (Staphylococcus aureus [14]): 0.25 µg/mL (≈ 0.588 µM)
MIC (Staphylococcus aureus [15]): > 128 µg/mL
Activity (Staphylococcus aureus [23]): Dose-dependent effect
MIC (Staphylococcus aureus [16]): 0.12 µg/mL (≈ 0.282 µM)
MIC (Staphylococcus aureus [17]): > 128 µg/mL

CC(=O)NC[C@H]1CN(c2ccc(N3CCOCC3)c(F)c2)C(=O)O1 [LINEZOLID]
Activity (Staphylococcus aureus [18]): Dose-dependent effect
MIC (Staphylococcus aureus [5]): 1 µg/mL (≈ 2.96 µM)
MIC (Staphylococcus aureus [7]): 1 µg/mL (≈ 2.96 µM)
Activity (Staphylococcus aureus [19]): Dose-dependent effect
Activity (Staphylococcus aureus [20]): Dose-dependent effect
MIC (Staphylococcus aureus [10]): 0.5 µg/mL (≈ 1.48 µM)
MIC (Staphylococcus aureus [11]): 1 µg/mL (≈ 2.96 µM)
Activity (Staphylococcus aureus [21]): Dose-dependent effect
Activity (Staphylococcus aureus [22]): Dose-dependent effect
MIC (Staphylococcus aureus [15]): 1 µg/mL (≈ 2.96 µM)
Activity (Staphylococcus aureus [23]): Dose-dependent effect
MIC (Staphylococcus aureus [16]): 0.5 µg/mL (≈ 1.48 µM)
